A short description of data set [1]: Retention time of the compound. The class given is physicochemical.
Data set [2] addresses T1, Fatty-acid amide hydrolase 1 (Rattus norvegicus, UniProt P97612).
T1 sequence (P97612 whole entry): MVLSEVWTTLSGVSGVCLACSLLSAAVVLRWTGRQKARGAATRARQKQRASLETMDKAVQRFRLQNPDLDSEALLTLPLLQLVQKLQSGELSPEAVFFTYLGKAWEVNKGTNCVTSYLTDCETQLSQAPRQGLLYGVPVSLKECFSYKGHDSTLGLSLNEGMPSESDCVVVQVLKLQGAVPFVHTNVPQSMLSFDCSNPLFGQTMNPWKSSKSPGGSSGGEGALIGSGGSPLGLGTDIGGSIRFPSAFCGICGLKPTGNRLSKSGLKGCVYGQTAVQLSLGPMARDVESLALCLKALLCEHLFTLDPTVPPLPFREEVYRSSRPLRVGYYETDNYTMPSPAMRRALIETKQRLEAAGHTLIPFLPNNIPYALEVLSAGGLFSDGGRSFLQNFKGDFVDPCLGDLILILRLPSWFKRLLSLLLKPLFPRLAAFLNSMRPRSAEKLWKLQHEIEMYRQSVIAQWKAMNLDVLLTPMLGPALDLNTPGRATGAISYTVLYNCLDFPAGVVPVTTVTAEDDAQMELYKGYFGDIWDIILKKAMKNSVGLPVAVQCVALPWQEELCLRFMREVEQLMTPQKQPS
In words: Inhibition of recombinant rat FAAH preincubated for 3 hrs. The procedure, abridged: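 Recombinant FAAH (rFAAH) was preincubated with the inhibitor for 3 h before activity was measured. Results are reported as an apparent Ki in nM.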

Where only a bound is given, the exact number is not on record here.

In turn, `N#Cc1cnn(C(=O)NCc2ccc(-c3ccccc3)cc2)c1` registered a Retention_time in data set [1] of 3.897 min.

As for `Cc1cnn(C(=O)N2CCCCC2)c1`, the inhibition constant Ki in data set [2] is above 1000 nM. Moreover, the Retention_time in data set [1] is 3.933 min.

With `N#Cc1cnn(C(=O)N2CCCCC2)c1`, the Ki in data set [2] came to 80 nM. The Retention_time in data set [1] was 3.824 min.

Consider `CC(C)(C)OC(=O)N1CCN(C(=O)n2cccn2)CC1`, for which the Ki in data set [2] came to 340 nM. In addition, in data set [1], the Retention_time came out at 3.92 min.

Take `Cc1cnn(C(=O)N2CCN(C(=O)OC(C)(C)C)CC2)c1`: the inhibitory constant (Ki) in data set [2] is 850 nM. The same compound gave a Retention_time in data set [1] of 3.784 min.

With `CC(C)(C)OC(=O)N1CCN(C(=O)n2cc(C#N)cn2)CC1`, the inhibition constant Ki in data set [2] stood at 55 nM. In data set [1], this compound gave a Retention_time of 3.946 min.

In the case of `CC(C)(C)OC(=O)N1CCCN(C(=O)n2cccn2)CC1`, the Retention_time in data set [1] amounted to 3.518 min.

In turn, `Cc1cnn(C(=O)N2CCCN(C(=O)OC(C)(C)C)CC2)c1` returned a Retention_time in data set [1] of 3.959 min.

In the case of `CC(C)(C)OC(=O)N1CCCN(C(=O)n2cc(C#N)cn2)CC1`, the Retention_time in data set [1] was found to be 3.792 min.

Regarding `CN(CCN(C)C(=O)n1cccn1)C(=O)OC(C)(C)C`, the Retention_time in data set [1] is 3.884 min.

Compound `Cc1cnn(C(=O)N(C)CCN(C)C(=O)OC(C)(C)C)c1` showed a Retention_time in data set [1] of 3.969 min.

Compound `CN(CCN(C)C(=O)n1cc(C#N)cn1)C(=O)OC(C)(C)C` returned a Retention_time in data set [1] of 3.791 min.

Turning to `O=C(N1CCN(Cc2ccccc2)CC1)n1cccn1`, in data set [2], the Ki was found to be 180 nM. The Retention_time in data set [1] was 3.894 min.

Turning to `Cc1cnn(C(=O)N2CCN(Cc3ccccc3)CC2)c1`, the Ki in data set [2] worked out at 250 nM. This compound also registered a Retention_time in data set [1] of 4.201 min.

Turning to `N#Cc1cnn(C(=O)N2CCN(Cc3ccccc3)CC2)c1`, in data set [2], the inhibitory constant (Ki) turned out to be 75 nM. This compound also registered a Retention_time in data set [1] of 3.899 min.

On to `O=C(N1CCN(Cc2ccc(-c3ccccc3)cc2)CC1)n1cccn1`, for which the inhibition constant Ki in data set [2] turned out to be 12 nM. In data set [1], this compound gave a Retention_time of 3.897 min.

Regarding `Cc1cnn(C(=O)N2CCN(Cc3ccc(-c4ccccc4)cc3)CC2)c1`, in data set [2], the inhibition constant Ki stood at 170 nM. The compound also returned a Retention_time in data set [1] of 3.899 min.

With `O=C(N1CCN(Cc2ccc(OCc3ccccc3)cc2)CC1)n1cccn1`, the Ki in data set [2] came to 10 nM. The same compound registered a Retention_time in data set [1] of 3.929 min.

In the case of `Cc1cnn(C(=O)N2CCN(Cc3ccc(OCc4ccccc4)cc3)CC2)c1`, the Ki in data set [2] stood at 100 nM. The compound further came in with a Retention_time in data set [1] of 3.899 min.

Turning to `N#Cc1cnn(C(=O)N2CCN(Cc3ccc(OCc4ccccc4)cc3)CC2)c1`, the inhibition constant Ki in data set [2] was found to be 0.16 nM. In addition, the Retention_time in data set [1] stood at 3.787 min.

Consider `N#Cc1cnn(C(=O)N2CCN(Cc3ccc(-c4ccccc4)cc3)CC2)c1`, for which the Ki in data set [2] is 0.19 nM. For the same compound, the Retention_time in data set [1] came out at 3.877 min.

Consider `O=C(NCCCCc1ccccc1)n1cccn1`, for which the Ki in data set [2] came to 290 nM. Moreover, in data set [1], the Retention_time came out at 3.955 min.

`Cc1cnn(C(=O)NCCCCc2ccccc2)c1`: the inhibitory constant (Ki) in data set [2] was determined as 550 nM. For the same compound, in data set [1], the Retention_time was 3.713 min.

For `N#Cc1cnn(C(=O)NCCCCc2ccccc2)c1`, in data set [2], the inhibition constant (Ki) amounted to 42 nM. The same compound showed a Retention_time in data set [1] of 3.746 min.

For the compound `O=C(OCCCCc1ccccc1)n1cccn1`, the inhibition constant Ki in data set [2] was determined as 710 nM. In addition, the Retention_time in data set [1] stood at 3.779 min.

As for `Cc1cnn(C(=O)OCCCCc2ccccc2)c1`, the inhibition constant (Ki) in data set [2] is above 5000 nM. The Retention_time in data set [1] stood at 3.988 min.

On to `N#Cc1cnn(C(=O)OCCCCc2ccccc2)c1`, for which the inhibition constant (Ki) in data set [2] was 210 nM. Further, in data set [1], the Retention_time stood at 3.762 min.

In the case of `O=C(CCCCCc1ccccc1)n1cccn1`, the inhibitory constant (Ki) in data set [2] is above 5000 nM. The Retention_time in data set [1] was determined as 4.199 min.

For the compound `Cc1cnn(C(=O)CCCCCc2ccccc2)c1`, the inhibitory constant (Ki) in data set [2] is above 5000 nM. In addition, the Retention_time in data set [1] is 4.2 min.

As for `N#Cc1cnn(C(=O)CCCCCc2ccccc2)c1`, the Ki in data set [2] is above 5000 nM. In addition, in data set [1], the Retention_time is given as 3.998 min.

Regarding `O=C(NCCCc1ccccc1)n1cccn1`, the Retention_time in data set [1] turned out to be 3.989 min.

The compound `Cc1cnn(C(=O)NCCCc2ccccc2)c1` gave a Retention_time in data set [1] of 3.616 min.

`N#Cc1cnn(C(=O)NCCCc2ccccc2)c1`: the Retention_time in data set [1] is listed as 3.915 min.

As to `O=C(OCCCc1ccccc1)n1cccn1`, the Retention_time in data set [1] was determined as 3.669 min.

As to `Cc1cnn(C(=O)OCCCc2ccccc2)c1`, the Retention_time in data set [1] stood at 3.69 min.

The compound `N#Cc1cnn(C(=O)OCCCc2ccccc2)c1` gave a Retention_time in data set [1] of 3.927 min.

`O=C(CCCCc1ccccc1)n1cccn1` registered a Retention_time in data set [1] of 3.977 min.

In the case of `Cc1cnn(C(=O)CCCCc2ccccc2)c1`, the Retention_time in data set [1] came to 3.687 min.

`N#Cc1cnn(C(=O)CCCCc2ccccc2)c1` gave a Retention_time in data set [1] of 3.702 min.

Take `O=C(NCCCCCc1ccccc1)n1cccn1`: the Retention_time in data set [1] turned out to be 4.011 min.

In data set [1], `Cc1cnn(C(=O)NCCCCCc2ccccc2)c1` returned a Retention_time of 4.178 min.

Compound `N#Cc1cnn(C(=O)NCCCCCc2ccccc2)c1` showed a Retention_time in data set [1] of 4.125 min.

In turn, `O=C(OCCCCCc1ccccc1)n1cccn1` registered a Retention_time in data set [1] of 4.159 min.

Regarding `Cc1cnn(C(=O)OCCCCCc2ccccc2)c1`, the Retention_time in data set [1] was 4.104 min.

`N#Cc1cnn(C(=O)OCCCCCc2ccccc2)c1` displayed a Retention_time in data set [1] of 4.274 min.

Take `O=C(NCc1ccc2ccccc2c1)n1cccn1`: the Retention_time in data set [1] was 4.106 min.

In data set [1], `Cc1cnn(C(=O)NCc2ccc3ccccc3c2)c1` showed a Retention_time of 4.243 min.

Regarding `N#Cc1cnn(C(=O)NCc2ccc3ccccc3c2)c1`, the Retention_time in data set [1] is reported as 4.14 min.

As for `O=C(OCc1ccc2ccccc2c1)n1cccn1`, the Retention_time in data set [1] was found to be 4.008 min.

As for `Cc1cnn(C(=O)OCc2ccc3ccccc3c2)c1`, in data set [1], the Retention_time was 3.998 min.

On to `N#Cc1cnn(C(=O)OCc2ccc3ccccc3c2)c1`, for which, in data set [1], the Retention_time was 3.689 min.

`O=C(Cc1ccc2ccccc2c1)n1cccn1`: the Retention_time in data set [1] is 3.788 min.

`Cc1cnn(C(=O)Cc2ccc3ccccc3c2)c1` showed a Retention_time in data set [1] of 3.992 min.

In data set [1], `N#Cc1cnn(C(=O)Cc2ccc3ccccc3c2)c1` displayed a Retention_time of 3.906 min.

The compound `O=C(NCc1ccc(-c2ccccc2)cc1)n1cccn1` gave a Retention_time in data set [1] of 3.944 min.

Regarding `Cc1cnn(C(=O)NCc2ccc(-c3ccccc3)cc2)c1`, the Retention_time in data set [1] was 3.907 min.

In turn, `O=C(OCc1ccc(-c2ccccc2)cc1)n1cccn1` yielded a Retention_time in data set [1] of 3.999 min.

As to `Cc1cnn(C(=O)OCc2ccc(-c3ccccc3)cc2)c1`, the Retention_time in data set [1] amounted to 4.102 min.

As for `N#Cc1cnn(C(=O)OCc2ccc(-c3ccccc3)cc2)c1`, the Retention_time in data set [1] is listed as 4.103 min.

`O=C(Cc1ccc(-c2ccccc2)cc1)n1cccn1` gave a Retention_time in data set [1] of 4.1 min.

`Cc1cnn(C(=O)Cc2ccc(-c3ccccc3)cc2)c1` returned a Retention_time in data set [1] of 3.467 min.

`N#Cc1cnn(C(=O)Cc2ccc(-c3ccccc3)cc2)c1` yielded a Retention_time in data set [1] of 3.977 min.

For the compound `O=C(NCc1ccc(Oc2ccccc2)cc1)n1cccn1`, the Retention_time in data set [1] stood at 3.987 min.

For `Cc1cnn(C(=O)NCc2ccc(Oc3ccccc3)cc2)c1`, the Retention_time in data set [1] stood at 3.992 min.

On to `N#Cc1cnn(C(=O)NCc2ccc(Oc3ccccc3)cc2)c1`, for which, in data set [1], the Retention_time amounted to 4.022 min.

As to `O=C(OCc1ccc(Oc2ccccc2)cc1)n1cccn1`, the Retention_time in data set [1] is given as 3.989 min.

For the compound `Cc1cnn(C(=O)OCc2ccc(Oc3ccccc3)cc2)c1`, in data set [1], the Retention_time was determined as 3.899 min.

On to `N#Cc1cnn(C(=O)OCc2ccc(Oc3ccccc3)cc2)c1`, for which, in data set [1], the Retention_time amounted to 3.92 min.

In turn, `O=C(NCc1ccc(OCc2ccccc2)cc1)n1cccn1` registered a Retention_time in data set [1] of 3.896 min.

The compound `Cc1cnn(C(=O)NCc2ccc(OCc3ccccc3)cc2)c1` displayed a Retention_time in data set [1] of 3.876 min.

For `N#Cc1cnn(C(=O)NCc2ccc(OCc3ccccc3)cc2)c1`, the Retention_time in data set [1] is on record as 3.877 min.

Compound `O=C(OCc1ccc(OCc2ccccc2)cc1)n1cccn1` gave a Retention_time in data set [1] of 3.905 min.

The compound `Cc1cnn(C(=O)OCc2ccc(OCc3ccccc3)cc2)c1` displayed a Retention_time in data set [1] of 3.91 min.

`N#Cc1cnn(C(=O)OCc2ccc(OCc3ccccc3)cc2)c1` came in with a Retention_time in data set [1] of 3.912 min.

Compound `O=C(Nc1ccc2ccccc2c1)n1cccn1` yielded a Retention_time in data set [1] of 3.895 min.

Consider `Cc1cnn(C(=O)Nc2ccc3ccccc3c2)c1`, for which, in data set [1], the Retention_time was 3.9 min.

As to `N#Cc1cnn(C(=O)Nc2ccc3ccccc3c2)c1`, the Retention_time in data set [1] was found to be 3.965 min.

As for `O=C(Oc1ccc2ccccc2c1)n1cccn1`, in data set [1], the Retention_time is given as 3.96 min.

Compound `Cc1cnn(C(=O)Oc2ccc3ccccc3c2)c1` returned a Retention_time in data set [1] of 3.954 min.

`N#Cc1cnn(C(=O)Oc2ccc3ccccc3c2)c1` yielded a Retention_time in data set [1] of 3.9 min.

Compound `Cc1ccc(CNC(=O)n2cccn2)cc1` had a Retention_time in data set [1] of 4.104 min.

`Cc1ccc(CNC(=O)n2cc(C)cn2)cc1` returned a Retention_time in data set [1] of 4.11 min.

The compound `Cc1ccc(CNC(=O)n2cc(C#N)cn2)cc1` returned a Retention_time in data set [1] of 3.97 min.

`Cc1ccc(COC(=O)n2cccn2)cc1` showed a Retention_time in data set [1] of 4.1 min.

Turning to `Cc1ccc(COC(=O)n2cc(C)cn2)cc1`, the Retention_time in data set [1] came out at 4.122 min.

On to `Cc1ccc(COC(=O)n2cc(C#N)cn2)cc1`, for which the Retention_time in data set [1] was 3.988 min.
